From ChEMBL document CHEMBL1687888, “Synthesis, hypoxia-selective cytotoxicity of new 3-amino-1,2,4-benzotriazine-1,4-dioxide derivatives” (Eur J Med Chem, 2011)
Calls of active or inactive are those of the source. No cut-off for these calls is given here.

Key:
SMMC-7721 [1] = assay: Cytotoxicity against human SMMC7721 cells for 72 hrs under hypoxic condition by MTT assay; assay type: functional, cell-based; settings: SMMC-7721, 72 h
In short: (§1)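 RPMI-1640 with heat-inactivated 10% FBS plus penicillin/streptomycin; hypoxia 3% O2, 5% CO2 or normoxia 20% O2, 5% CO2, 37 °C. Compounds dissolved in DMSO at 10.0 mg/mL (stock), then diluted; cells seeded 5×10³ per well. Viability read by MTT kit; IC50 taken as concentration giving 50% absorbance inhibition versus control cells.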

SMMC-7721 [2] = assay: Cytotoxicity against human SMMC7721 cells for 72 hrs under normoxic condition by MTT assay; assay type: functional, cell-based; settings: SMMC-7721, 72 h; in short: as §1
K562 [3] = assay: Cytotoxicity against human K562 cells for 72 hrs under hypoxic condition by MTT assay; assay type: functional, cell-based; settings: K562, 72 h; in short: as §1
K562 [4] = assay: Cytotoxicity against human K562 cells for 72 hrs under normoxic condition by MTT assay; assay type: functional, cell-based; settings: K562, 72 h; in short: as §1
KB [5] = assay: Cytotoxicity against human KB cells for 72 hrs under hypoxic condition by MTT assay; assay type: functional, cell-based; in short: as §1
KB [6] = assay: Cytotoxicity against human KB cells for 72 hrs under normoxic condition by MTT assay; assay type: functional, cell-based; in short: as §1
A549 [7] = assay: Cytotoxicity against human A549 cells for 72 hrs under hypoxic condition by MTT assay; assay type: functional, cell-based; settings: A549, 72 h; in short: as §1
A549 [8] = assay: Cytotoxicity against human A549 cells for 72 hrs under normoxic condition by MTT assay; assay type: functional, cell-based; settings: A549, 72 h; in short: as §1
PC-3 [9] = assay: Cytotoxicity against human PC3 cells for 72 hrs under hypoxic condition by MTT assay; assay type: functional, cell-based; settings: PC-3, 72 h; in short: as §1
PC-3 [10] = assay: Cytotoxicity against human PC3 cells for 72 hrs under normoxic condition by MTT assay; assay type: functional, cell-based; settings: PC-3, 72 h; in short: as §1
K562 [11] = assay: Induction of apoptosis in human K562 cells under normoxic condition assessed as DNA fragmentation at 10 uM for 48 hrs using propidium iodide by flow cytometry; assay type: functional, cell-based
In short: (§2)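 K562 held under hypoxia (3% O2, 5% CO2) or normoxia (20% O2, 5% CO2) at 37 °C, treated 48 h. Cells washed in PBS, fixed in 75% ethanol at −20 °C overnight, RNase-treated 30 min at 37 °C, PI-stained 30 min at room temperature in the dark. DNA content and apoptotic fraction read by flow cytometry.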

K562 [12] = assay: Induction of apoptosis in human K562 cells under hypoxic condition assessed as DNA fragmentation at 10 uM for 48 hrs using propidium iodide by flow cytometry; assay type: functional, cell-based; in short: as §2
K562 [13] = assay: Induction of apoptosis in human K562 cells under normoxic condition assessed as accumulation at Sub-G1 phase at 10 uM for 48 hrs using propidium iodide by flow cytometry (reference value: 5.27%); assay type: functional
K562 [14] = assay: Induction of apoptosis in human K562 cells under hypoxic condition assessed as accumulation at Sub-G1 phase at 10 uM for 48 hrs using propidium iodide by flow cytometry (reference value: 13.03%); assay type: functional
K562 [15] = assay: Induction of apoptosis in human K562 cells under hypoxic condition assessed as decrease in procaspase-3 level at 10 uM for 48 hrs by Western blotting; assay type: functional, cell-based
In short: (§3)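 K562 treated 48 h under hypoxia (3% O2) or normoxia (20% O2), 5% CO2, 37 °C. Lysis buffer: 150 mM NaCl, 50 mM Tris-HCl pH 8.0, 2 mM EGTA, 2 mM EDTA, 25 mM NaF, 25 mM β-glycerophosphate, 0.2% Triton X-100, 0.3% NP-40, 0.1 mM PMSF. Extracts immunoblotted for procaspase-3, cleaved caspase-3, PARP and XIAP.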

K562 [16] = assay: Induction of apoptosis in human K562 cells under hypoxic condition assessed as decrease in XIAP level at 10 uM for 48 hrs by Western blotting; assay type: functional, cell-based; in short: as §3
K562 [17] = assay: Induction of apoptosis in human K562 cells under hypoxic condition assessed as decrease in PARP level at 10 uM for 48 hrs by Western blotting; assay type: functional, cell-based; in short: as §3
K562 [18] = assay: Induction of apoptosis in human K562 cells under hypoxic condition assessed as caspase-3 cleavage at 10 uM for 48 hrs by Western blotting; assay type: functional, cell-based; in short: as §3
K562 [19] = assay: Induction of apoptosis in human K562 cells under hypoxic condition assessed as decrease in XIAP level at 10 uM for 48 hrs by Western blotting
K562 [20] = assay: Induction of apoptosis in human K562 cells under hypoxic condition assessed as decrease in PARP level at 10 uM for 48 hrs by Western blotting
K562 [21] = assay: Induction of apoptosis in human K562 cells under hypoxic condition assessed as decrease in procaspase-3 level at 10 uM for 48 hrs by Western blotting

SMILES | IC50 (SMMC-7721 [1]) | IC50 (SMMC-7721 [2]) | IC50 (K562 [3]) | IC50 (K562 [4]) | IC50 (KB [5]) | IC50 (KB [6]) | IC50 (A549 [7]) | IC50 (A549 [8]) | IC50 (PC-3 [9]) | IC50 (PC-3 [10]) | further results
CCCOCNc1n[n+]([O-])c2ccccc2[n+]1[O-] | 5.53 µM | 19.5 µM | 3.89 µM | 17.6 µM | 10.2 µM | 1.95 µM | 3.74 µM | 7.46 µM | 7.4 µM | 14.2 µM | –
CCCCCCCOCNc1n[n+]([O-])c2ccccc2[n+]1[O-] | 3.09 µM | 7.03 µM | 6.17 µM | 2.97 µM | 14 µM | 2.52 µM | 3.49 µM | 2.61 µM | 0.39 µM | 1.21 µM | –
Nc1n[n+]([O-])c2ccccc2[n+]1[O-] [TIRAPAZAMINE] | 4.75 µM | 32.8 µM | 1.81 µM | 19.4 µM | 18.7 µM | 6.29 µM | 1.93 µM | 7.43 µM | 1.17 µM | 21 µM | –
COc1ccc(COCNc2n[n+]([O-])c3ccccc3[n+]2[O-])cc1 | 1.15 µM | 22 µM | 0.66 µM | 20.1 µM | 14.2 µM | 4.06 µM | 3.32 µM | 7.64 µM | 52.8 µM | 14.5 µM | Activity (K562 [11]): Active; Activity (K562 [12]): Active; Activity (K562 [13]): 14.95%; Activity (K562 [14]): 54.24%; Activity (K562 [15]): Active; Activity (K562 [16]): Active; Activity (K562 [17]): Active; Activity (K562 [18]): Active; Activity (K562 [19]): Active; Activity (K562 [20]): Active; Activity (K562 [21]): Active
CCCOCNc1n[n+]([O-])c2cc(OC)ccc2[n+]1[O-] | 1.07 µM | 2.88 µM | 3.52 µM | 4.28 µM | 12 µM | 3.2 µM | 2.54 µM | 2.81 µM | 10.6 µM | 6.57 µM | –
CC(C)CCOCNc1n[n+]([O-])c2ccccc2[n+]1[O-] | 2.86 µM | 15.9 µM | 5.85 µM | 13.1 µM | 5.21 µM | 3.04 µM | 2.11 µM | 7.27 µM | 7.52 µM | 11.1 µM | –
CC(OCNc1n[n+]([O-])c2ccccc2[n+]1[O-])c1ccccc1 (stereo not drawn) | 2.47 µM | 12.9 µM | 2.24 µM | 8.72 µM | 14 µM | 2.51 µM | 2.81 µM | 2.71 µM | 10.7 µM | 6.08 µM | –
COCNc1n[n+]([O-])c2ccccc2[n+]1[O-] | 2.48 µM | 6.67 µM | 3.79 µM | 7.8 µM | 9.07 µM | 1.58 µM | 2.77 µM | 7.45 µM | 4.27 µM | 7.51 µM | –
CCCCCOCNc1n[n+]([O-])c2cc(OC)ccc2[n+]1[O-] | 0.55 µM | 12.9 µM | 0.45 µM | 7.11 µM | 16.9 µM | 2.81 µM | 2.51 µM | 5.04 µM | 30.9 µM | 3.63 µM | –
COc1ccc2c(c1)[n+]([O-])nc(NCOCc1ccccc1)[n+]2[O-] | 1.19 µM | 21.4 µM | 0.24 µM | 27.5 µM | 18.1 µM | 2.4 µM | 4.47 µM | 2.5 µM | 88.5 µM | 8.58 µM | –
[O-][n+]1nc(NCOC2CCCCC2)[n+]([O-])c2ccccc21 | 4.17 µM | 28.2 µM | 4.88 µM | 10.8 µM | 22.1 µM | 4.39 µM | 1.2 µM | 5.18 µM | 6.67 µM | 3.25 µM | –
[O-][n+]1nc(NCOCc2ccc(C(F)(F)F)cc2)[n+]([O-])c2ccccc21 | 0.78 µM | 9.45 µM | 1.24 µM | 18.3 µM | 19.8 µM | 0.39 µM | 4.27 µM | 8.42 µM | 9.31 µM | 7.65 µM | Activity (K562 [11]): Active; Activity (K562 [12]): Active; Activity (K562 [13]): 9.5%; Activity (K562 [14]): 32.11%; Activity (K562 [15]): Active; Activity (K562 [16]): Active; Activity (K562 [17]): Active; Activity (K562 [18]): Active; Activity (K562 [19]): Active; Activity (K562 [20]): Active; Activity (K562 [21]): Active
O=[N+]([O-])c1cccc(COCNc2n[n+]([O-])c3ccccc3[n+]2[O-])c1 | 0.52 µM | 8.54 µM | 0.65 µM | 5.65 µM | 16.6 µM | 0.58 µM | 3.44 µM | 2.89 µM | > 100 µM | 3.07 µM | –
CCCCOCNc1n[n+]([O-])c2ccccc2[n+]1[O-] | 3.99 µM | 21.1 µM | 3.24 µM | 17.6 µM | 15.2 µM | 1.75 µM | 2.32 µM | 6.31 µM | 6.01 µM | 14.7 µM | –
CCCCCOCNc1n[n+]([O-])c2ccccc2[n+]1[O-] | 3.05 µM | 17 µM | 3.3 µM | 14.5 µM | 39.5 µM | 1.22 µM | 2.9 µM | 6.46 µM | 8.51 µM | 9.2 µM | –
[O-][n+]1nc(NCOCc2ccc(Cl)cc2)[n+]([O-])c2ccccc21 | 0.81 µM | 14.5 µM | 1.85 µM | 3.26 µM | 8.26 µM | 1.3 µM | 2.19 µM | 1.47 µM | 5.1 µM | 5.76 µM | –
COc1ccc2c(c1)[n+]([O-])nc(NCOC(C)c1ccccc1)[n+]2[O-] (stereo not drawn) | 0.74 µM | 8.04 µM | 0.25 µM | 6.69 µM | 12.4 µM | 0.22 µM | 0.22 µM | 3.13 µM | > 100 µM | 4.14 µM | –
CCOCNc1n[n+]([O-])c2ccccc2[n+]1[O-] | 4.23 µM | 27.1 µM | 4.99 µM | 15.4 µM | 22.5 µM | 2.8 µM | 4.09 µM | 10.5 µM | 7.4 µM | 15.9 µM | Activity (K562 [11]): Active; Activity (K562 [12]): Active; Activity (K562 [13]): 14.13%; Activity (K562 [14]): 33.07%; Activity (K562 [15]): Active; Activity (K562 [16]): Active; Activity (K562 [17]): Active; Activity (K562 [18]): Active; Activity (K562 [19]): Active; Activity (K562 [20]): Active; Activity (K562 [21]): Active
[O-][n+]1nc(NCOCc2ccccc2)[n+]([O-])c2ccccc21 | 4.79 µM | 20.1 µM | 4.69 µM | 16.1 µM | 12.3 µM | 5.72 µM | 4.14 µM | 10.8 µM | 11.9 µM | 13.4 µM | –
